In ChEMBL document CHEMBL4130582, “Total Synthesis of Reniochalistatin E” (J Nat Prod, 2017):
Residues, ends and D or L forms follow the SMILES beside them. *: point of attachment. Boc = CC(C)(C)OC(=O)*

Legend:
Assay type in all cases: functional, cell-based
[1] = tested on: RPMI-8226; assay: Cytotoxicity against human RPMI8226 cells after 72 hrs by Alamar Blue assay; conditions: RPMI-8226, 72 h
Outline: (§1)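 Nonadherent cells in RPMI1640 + 10% FBS at 37 °C, 5% CO2. Compound from DMSO stock was diluted in media (31.6 nM to 200 μM) and plated in triplicate; cells (2000/well) were added afterwards. After 69 h, Alamar Blue was added for 3 h more; fluorescence read at ex 560/em 590 nm. Doxorubicin and etoposide served as positive controls. IC50 taken from ≥3 independent experiments.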

[2] = tested on: HeLa; assay: Cytotoxicity against human HeLa cells after 72 hrs by Alamar Blue assay
Outline: (§2)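 A549 or HeLa cells in RPMI1640 + 10% FBS at 37 °C, 5% CO2. Seeded 1500 cells/well and left to adhere 2−3 h, then given compound diluted from DMSO stock in media (31.6 nM to 200 μM), in triplicate. After 69 h, Alamar Blue was added for 3 h more; fluorescence read at ex 560/em 590 nm. Doxorubicin and etoposide served as positive controls, untreated wells as negative. IC50 taken from ≥3 independent experiments.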

[3] = Cytotoxicity against human MiaPaCa cells after 72 hrs by Alamar Blue assay; conditions: MIA PaCa-2, 72 h
Outline: as §2, with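 “Mia PaCa-2” for “A549 or HeLa cells”, “DMEM” for “RPMI1640”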

[4] = tested on: U-937; assay: Cytotoxicity against human U937 cells after 72 hrs by Alamar Blue assay; conditions: U-937, 72 h; outline: as §1
[5] = tested on: A549; assay: Cytotoxicity against human A549 cells after 72 hrs by Alamar Blue assay; conditions: A549, 72 h; outline: as §2
[6] = Cytotoxicity against human MM1R cells after 72 hrs by Alamar Blue assay; conditions: MM.1R; outline: as §1

Compound | IC50 [1] [µM] | IC50 [2] [µM] | IC50 [3] [µM] | IC50 [4] [µM] | IC50 [5] [µM] | IC50 [6] [µM]
CC[C@H](C)[C@H](NC(=O)OC(C)(C)C)C(=O)N1CCC[C@H]1C(=O)N[C@@H](CC(C)C)C(=O)N[C@@H](Cc1c[nH]c2ccccc12)C(=O)N1CCC[C@H]1C(=O)N[C@H](C(=O)N[C@H](C(=O)N1CCC[C@H]1C(=O)OC)[C@@H](C)CC)C(C)C (Boc-IPLWPVIP-OMe) | > 20 | > 20 | > 20 | > 20 | > 20 | > 20
CC[C@H](C)[C@H](NC(=O)[C@@H](NC(=O)[C@@H]1CCCN1C(=O)OC(C)(C)C)C(C)C)C(=O)N1CCC[C@H]1C(=O)N[C@H](C(=O)N1CCC[C@H]1C(=O)N[C@@H](CC(C)C)C(=O)N[C@@H](Cc1c[nH]c2ccccc12)C(=O)OC)[C@@H](C)CC (Boc-PVIPIPLW-OMe) | > 20 | > 20 | 19.1 | > 20 | > 20 | > 20
CC[C@H](C)[C@@H]1NC(=O)[C@H](C(C)C)NC(=O)[C@@H]2CCCN2C(=O)[C@H](Cc2c[nH]c3ccccc23)NC(=O)[C@H](CC(C)C)NC(=O)[C@@H]2CCCN2C(=O)[C@H]([C@@H](C)CC)NC(=O)[C@@H]2CCCN2C1=O (cyclo(IPIPLWPV)) | 4.5 | 16.9 | > 20 | 12.4 | > 20 | > 11.2
H-IPLWPVIP-OH | 16.4 | 18.4 | > 20 | > 20 | > 20 | > 20
H-PVIPIPLW-OH | > 20 | > 20 | > 20 | 9.5 | > 20 | > 20
